Data taken from ChEMBL document CHEMBL1143672, “Synthesis and pharmacology of site-specific cocaine abuse treatment agents: restricted rotation analogues of methylphenidate” (J Med Chem, 2007).
Structures can show the parent of a compound that is named as a salt.

Assays:
[1] = biological target: T1, Sodium-dependent dopamine transporter (Rattus norvegicus, UniProt P23977); assay: Displacement of [3H]WIN-35428 from DAT in Sprague-Dawley rat striatum
[2] = biological target: Norepinephrine transporter (Rattus norvegicus, UniProt Q9WTR4); assay: Displacement of [3H]nisoxetine from NET in Sprague-Dawley rat cortical tissue
[3] = biological target: Sodium-dependent serotonin transporter (Rattus norvegicus, UniProt P31652); assay: Displacement of [3H]citalopram from 5HTT in Sprague-Dawley rat cerebrum
Method in brief: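 Rat cortical P2 fraction in 25 mM sodium phosphate, pH 7.7 at 0 °C; 2 nM [3H]citalopram, 3 h at 0 °C; filtration. Nonspecific binding with 1 µM clomipramine. Compounds in water, dilute DMSO or methanol (≤0.3% solvent). Data corrected for filter binding; IC50 by nonlinear regression, Ki by Cheng-Prusoff.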

[4] = biological target: Monoamine transporters; serotonin & dopamine (Rattus norvegicus) (UniProt P31652+P23977); assay: Selectivity for rat DAT over rat 5HTT; assay type: protein assay
[5] = biological target: Monoamine transporters; Norepininephrine & dopamine (Rattus norvegicus) (UniProt P23977+Q9WTR4); assay: Selectivity for rat DAT over rat NET; assay type: protein assay
[6] = biological target: Monoamine transporters; Norepinephrine & serotonin (Rattus norvegicus) (UniProt P31652+Q9WTR4); assay: Selectivity for rat NET over rat 5HTT; assay type: protein assay
[7] = biological target: Sodium-dependent serotonin transporter (Rattus norvegicus) (UniProt P31652); assay: Displacement of [3H]citalopram from 5HTT in Sprague-Dawley rat cerebrum at 10 uM
[8] = biological target: T1, Sodium-dependent dopamine transporter; assay: Inhibition of [3H]DA uptake at DAT in Sprague-Dawley rat striatum
Method in brief: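 Uptake of [3H]dopamine into the S1 fraction of rat striatal homogenate; IC50 from curves fit by nonlinear regression.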

[9] = biological target: Norepinephrine transporter (Rattus norvegicus) (UniProt Q9WTR4); assay: Displacement of [3H]nisoxetine from NET in Sprague-Dawley rat cortical tissue at 5 uM
[10] = biological target: Norepinephrine transporter (Rattus norvegicus) (UniProt Q9WTR4); assay: Displacement of [3H]nisoxetine from NET in Sprague-Dawley rat cortical tissue at 10 uM

Sequence of Norepinephrine transporter (Rattus norvegicus) (Q9WTR4 as listed by the source): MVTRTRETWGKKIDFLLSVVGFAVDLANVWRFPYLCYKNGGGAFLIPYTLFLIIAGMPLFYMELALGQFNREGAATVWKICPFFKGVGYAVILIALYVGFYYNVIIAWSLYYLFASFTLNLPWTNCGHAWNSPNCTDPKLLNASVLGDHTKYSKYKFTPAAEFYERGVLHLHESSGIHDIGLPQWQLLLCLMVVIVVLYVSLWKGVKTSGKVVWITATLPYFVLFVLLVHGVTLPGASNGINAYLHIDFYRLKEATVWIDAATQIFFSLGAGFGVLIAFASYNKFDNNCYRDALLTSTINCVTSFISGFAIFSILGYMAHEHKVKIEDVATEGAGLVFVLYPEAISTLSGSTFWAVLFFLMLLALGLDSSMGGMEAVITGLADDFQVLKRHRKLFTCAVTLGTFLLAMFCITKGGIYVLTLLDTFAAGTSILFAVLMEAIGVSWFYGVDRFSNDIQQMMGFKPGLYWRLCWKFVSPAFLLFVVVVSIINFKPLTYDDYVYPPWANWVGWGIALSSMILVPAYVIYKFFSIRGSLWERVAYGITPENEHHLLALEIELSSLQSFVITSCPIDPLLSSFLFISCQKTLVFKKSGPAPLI
Sequence of Norepinephrine transporter (Q9WTR4 whole entry): as the sequence (Q9WTR4 as listed by the source) above
Sequence of Sodium-dependent serotonin transporter (Rattus norvegicus) (P31652 whole entry): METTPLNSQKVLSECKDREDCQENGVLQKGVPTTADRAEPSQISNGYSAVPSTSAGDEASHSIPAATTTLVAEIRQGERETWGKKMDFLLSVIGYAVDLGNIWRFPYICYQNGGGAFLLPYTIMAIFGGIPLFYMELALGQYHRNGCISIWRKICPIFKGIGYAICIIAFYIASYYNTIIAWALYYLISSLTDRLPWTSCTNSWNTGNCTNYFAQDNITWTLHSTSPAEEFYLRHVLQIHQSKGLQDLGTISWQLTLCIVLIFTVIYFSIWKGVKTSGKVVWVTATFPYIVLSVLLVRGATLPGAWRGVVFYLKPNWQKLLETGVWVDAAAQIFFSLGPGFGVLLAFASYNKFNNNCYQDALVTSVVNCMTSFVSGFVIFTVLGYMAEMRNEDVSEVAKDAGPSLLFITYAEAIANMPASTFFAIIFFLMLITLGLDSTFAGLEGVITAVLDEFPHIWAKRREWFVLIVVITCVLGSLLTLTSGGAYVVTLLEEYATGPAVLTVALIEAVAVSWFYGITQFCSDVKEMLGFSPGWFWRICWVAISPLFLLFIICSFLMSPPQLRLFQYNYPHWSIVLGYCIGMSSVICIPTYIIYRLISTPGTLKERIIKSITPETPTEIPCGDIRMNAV
Sequence of Sodium-dependent serotonin transporter (P31652 whole entry): as above
Sequence of Monoamine transporters; serotonin & dopamine (Rattus norvegicus) (P23977 whole entry, looked up): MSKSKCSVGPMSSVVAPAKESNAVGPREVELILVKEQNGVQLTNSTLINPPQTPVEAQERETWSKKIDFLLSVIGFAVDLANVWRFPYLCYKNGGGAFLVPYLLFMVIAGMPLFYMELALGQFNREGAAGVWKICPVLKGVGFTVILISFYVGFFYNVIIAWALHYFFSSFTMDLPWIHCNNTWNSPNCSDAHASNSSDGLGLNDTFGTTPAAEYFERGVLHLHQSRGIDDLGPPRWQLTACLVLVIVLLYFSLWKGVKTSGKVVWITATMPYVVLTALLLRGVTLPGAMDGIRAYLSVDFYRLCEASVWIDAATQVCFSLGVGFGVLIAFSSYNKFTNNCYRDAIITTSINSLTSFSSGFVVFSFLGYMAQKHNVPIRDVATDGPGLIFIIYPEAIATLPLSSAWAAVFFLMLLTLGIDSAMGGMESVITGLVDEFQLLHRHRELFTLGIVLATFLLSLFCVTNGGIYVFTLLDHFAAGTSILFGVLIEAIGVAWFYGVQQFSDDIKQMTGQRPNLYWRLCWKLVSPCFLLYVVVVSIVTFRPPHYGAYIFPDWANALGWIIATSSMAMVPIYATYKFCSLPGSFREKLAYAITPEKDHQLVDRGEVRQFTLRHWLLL
Sequence of Monoamine transporters; serotonin & dopamine (Rattus norvegicus) (P31652 whole entry, looked up): as the sequence (P31652 whole entry) above
T1 sequence (P23977 whole entry): as the sequence (P23977 whole entry, looked up) above

Compound | Ki [1] [nM] | Ki [2] [nM] | Ki [3] [nM] | Selectivity ratio [4] | Selectivity ratio [5] | Selectivity ratio [6] | inhibition [7] [%] | IC50 [8] [nM] | inhibition [9] [%] | inhibition [10] [%]
O[C@H]1CCN2CCCC[C@@H]2[C@H]1c1ccc(Cl)c(Cl)c1 | 2.46 | 27.9 | 168 | 68 | 11 | 6 | – | – | – | –
COC[C@H](c1ccccc1)[C@H]1CCCCN1 (relative stereo) | 89.9 | – | – | 110 | – | – | 47.8 | 281 | – | –
O=C1CCN2CCCC[C@@H]2[C@H]1c1ccccc1 (relative stereo) | 908 | 4030 | – | > 11 | 4.4 | > 2.5 | 5 | 12400 | 52 | –
C[C@@H]1C[C@H](c2ccccc2)[C@H]2CCCCN2C1 | 119 | 76 | 243 | 2 | 0.64 | 3.2 | – | 248 | – | –
CC[C@@H]1CCN2CCCC[C@@H]2[C@H]1c1ccccc1 | 27.6 | 411 | 2390 | 87 | 15 | 5.8 | 80 | – | – | –
CO[C@H]1CCN2CCCC[C@@H]2[C@H]1c1ccccc1 | 10.8 | 63.7 | 2070 | 190 | 5.9 | 32 | 73 | 61 | – | –
COC(=O)[C@H](c1ccccc1)[C@H]1CCCCN1 [DEXMETHYLPHENIDATE HYDROCHLORIDE] | – | 270 | – | – | – | – | 14 | – | – | –
CC[C@@]1(O)CCN2CCCC[C@@H]2[C@H]1c1ccccc1 | 175 | 1520 | – | > 57 | 8.69 | > 6.6 | 19 | – | – | –
O[C@@H]1CCN2CCCC[C@@H]2[C@H]1c1ccc(Cl)c(Cl)c1 | 35.7 | 367 | 2050 | 57 | 10 | 5.6 | – | – | – | –
OC[C@H](c1ccc(Cl)c(Cl)c1)[C@H]1CCCCN1 (relative stereo) | 3.91 | – | 276 | 71 | – | – | 94.6 | 22.5 | – | –
CC[C@H]1CCN2CCCC[C@@H]2[C@H]1c1ccccc1 | 5.51 | 60.8 | 3550 | 640 | 11 | 58 | 86 | – | – | –
OC[C@H](c1ccccc1)[C@H]1CCCCN1 (relative stereo) | 406 | – | – | > 25 | – | – | 31 | 1520 | – | –
O=C1CC[C@H](c2ccccc2)[C@H]2CCCCN12 | – | – | 3550 | 0.54 | > 0.76 | < 0.7 | – | 8490 | 11 | –
CC[C@@H]1CCN2CCCC[C@@H]2[C@H]1c1ccc(Cl)c(Cl)c1 | 3.44 | 102 | 286 | 83 | 30 | 2.8 | – | – | – | –
CCN1CCCC[C@@H]1[C@H](C)c1ccccc1 (relative stereo) | 7610 | – | – | > 1.3 | > 0.66 | – | 11 | 7960 | 8.3 | –
C[C@H]1C[C@H](c2ccccc2)[C@H]2CCCCN2C1 | 178 | 694 | 427 | 2.4 | 3.9 | 0.62 | – | 368 | – | –

Compound | Ki [1] [nM] | Ki [2] [nM] | Ki [3] [nM] | Selectivity ratio [4] | Selectivity ratio [5] | Selectivity ratio [6] | inhibition [7] [%] | IC50 [8] [nM] | inhibition [9] [%] | inhibition [10] [%]
CO[C@@H]1CCN2CCCC[C@@H]2[C@H]1c1ccccc1 | 570 | 2040 | – | > 18 | 3.6 | > 4.9 | 14 | 1850 | 64 | –
COC(=O)[C@H](c1ccc(Cl)c(Cl)c1)[C@H]1CCCCN1 | 4.76 | – | 667 | 140 | – | – | – | 7 | – | –
O=C1CCN2CCCC[C@@H]2[C@H]1c1ccc(Cl)c(Cl)c1 (relative stereo) | 14 | 280 | – | 710 | 20 | 36 | 54 | – | – | –
O[C@H]1CCN2CCCC[C@@H]2[C@H]1c1ccccc1 | 108 | 351 | – | > 93 | 3.3 | > 28 | 12 | 680 | – | –
Clc1ccc([C@H]2CCCN3CCCC[C@H]23)cc1Cl (relative stereo) | 3.39 | 28.4 | 121 | 36 | 8.4 | 4.3 | – | 11 | – | –
Clc1ccccc1[C@H]1CCCN2CCCC[C@H]12 (relative stereo) | 480 | 2750 | 1840 | 3.8 | 5.7 | 0.67 | – | 1260 | 58 | –
COC(=O)[C@H](c1ccccc1Cl)[C@H]1CCCCN1 | 1740 | – | – | > 5.7 | – | – | 22.2 | 2660 | – | –
O[C@@H]1CCN2CCCC[C@@H]2[C@H]1c1ccccc1 | 6250 | – | – | > 1.6 | > 0.8 | – | 1 | 10700 | 23.7 | –
Clc1ccc([C@@H]2CCCN3CCCC[C@H]23)cc1Cl (relative stereo) | 34.6 | 160 | 102 | 3 | 4.6 | 0.64 | – | 87.6 | – | –
CC[C@H]1CCN2CCCC[C@@H]2[C@H]1c1ccc(Cl)c(Cl)c1 | 4.12 | 98.8 | 199 | 48 | 24 | 2 | – | – | – | –
CCN1CCCC[C@@H]1[C@H](CO)c1ccccc1 (relative stereo) | 2100 | – | – | > 4.8 | – | – | 16.2 | 10400 | – | –
c1ccc(C2CCCNC2)cc1 (stereo not given) | 4560 | 534 | – | 2.2 | 0.12 | 19 | 53 | 1060 | – | –
c1ccc(CC2CCCCN2)cc1 (stereo not given) | 6360 | – | – | > 1.6 | – | – | 22 | 8800 | – | 36
COC(=O)[C@@H](c1ccc(Cl)c(Cl)c1)[C@H]1CCCCN1 (relative stereo) | 363 | – | 2570 | 7.1 | – | – | – | 317 | – | –
c1ccc([C@H]2CCCN3CCCC[C@H]23)cc1 (relative stereo) | 76.2 | 138 | 5140 | 67 | 1.8 | 37 | – | 244 | – | –
